Measurements from ChEMBL document CHEMBL5331128, “Alicyclic Ring Size Variation of 4-Phenyl-2-naphthoic Acid Derivatives as P2Y14 Receptor Antagonists” (J Med Chem, 2023).
In brackets after ≈: the same amount, converted by molar mass. Activity calls are given as the source filed them.

Legend:
[1] = Microsomal stability in mouse liver microsomes assessed as half life; type: ADME, Microsome
Cytochrome P450 1A2 = target: T1, Cytochrome P450 1A2 (Homo sapiens, UniProt P05177); assay: Inhibition of CYP1A2 (unknown origin); type: ADME
T1 sequence (P05177 whole entry): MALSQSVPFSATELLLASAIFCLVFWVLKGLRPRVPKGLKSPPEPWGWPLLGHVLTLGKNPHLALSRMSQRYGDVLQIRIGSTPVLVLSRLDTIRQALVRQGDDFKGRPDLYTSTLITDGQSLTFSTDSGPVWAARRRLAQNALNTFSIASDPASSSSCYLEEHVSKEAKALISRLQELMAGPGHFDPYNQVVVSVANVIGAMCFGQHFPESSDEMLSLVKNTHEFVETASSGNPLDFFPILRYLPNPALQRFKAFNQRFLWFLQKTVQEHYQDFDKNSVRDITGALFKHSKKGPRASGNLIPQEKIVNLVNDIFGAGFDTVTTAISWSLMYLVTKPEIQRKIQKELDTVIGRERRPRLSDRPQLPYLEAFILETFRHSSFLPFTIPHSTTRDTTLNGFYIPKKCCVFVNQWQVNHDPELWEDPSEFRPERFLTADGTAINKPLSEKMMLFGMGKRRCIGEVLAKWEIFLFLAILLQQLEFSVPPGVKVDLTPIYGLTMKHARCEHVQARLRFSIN

[2] = Stability in mouse plasma assessed as parent compound remaining at 1 uM and measured at 120 mins by LC-MS/MS analysis; type: ADME, cell-free; conditions: 2 h
Outline: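 Plasma from human, rat and mouse; percent parent remaining at 120 min.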

[3] = Solubility of compound in pH 4.0 incubated for 20 hrs by pION method; type: physicochemical; conditions: buffer, pH 4, 20 h
Outline: (§1)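 pION method: 5 mM DMSO stocks diluted 1:100 into pION buffer at pH 4.0 or 7.4, incubated 20 h. Undissolved material removed by centrifugation at 14,000 rpm for 20 min, then supernatant mixed 1:1 with n-propanol. […] Mean ± SD reported.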

Mus musculus [4] = assay: Antiallodynic activity in CCI surgery neuropathic pain Hsd:ICR mouse model assessed as reversal of mechano-allodynia by measuring paw withdrawal threshold at 10 micromol/kg,po and measured upto 6 hrs by von frey test; type: functional, organism-based; conditions: dose 10.0 µmol/kg
Outline: (§2)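 CCI neuropathic pain in adult male CD-1 mice. Single oral gavage dose of 10 μmol/kg on day 7 post-surgery. Vehicle 5% DMSO + 10% (Kolliphor HS 15:DMSO 5:95) in 0.5% methylcellulose, 0.2 mL. Von Frey paw withdrawal threshold on both hindpaws. Mean ± SD; two-way ANOVA with Dunnett's test.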

[5] = Acute toxicity in Wistar rat assessed as mortality at 0.5 mg/kg, iv and measured upto 24 hrs; type: organism-based; conditions: in vivo
Outline: (§3)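 Male Wistar rats; single dose at 1, 3 or 10 mg/kg i.p., or 0.5 mg/kg i.v. Animals were watched for mortality and morbidity over the experimental period, in the course of a plasma pharmacokinetic study.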

Mus musculus [6] = assay: Antiallodynic activity in CCI surgery neuropathic pain Hsd:ICR mouse model assessed as reversal of mechano-allodynia by measuring paw withdrawal threshold at 10 micromol/kg,po and measured at 1 hrs by von frey test; type: functional, organism-based; conditions: dose 10.0 µmol/kg; outline: as §2
Mus musculus [7] = assay: Anti-asthmatic activity against OVA/Aspergillus-sensitized protease-mediated C57BL/6J mouse model allergic asthma assessed as reduction in macrophages in BAL fluid at 10 mg/kg,ip followed by 0.5 hrs OVA challenge and measured after 48 hrs; type: functional, organism-based; conditions: time 48.5 hrs
Cytochrome P450 2C9 = Cytochrome P450 2C9 (Homo sapiens, UniProt P11712); assay: Inhibition of CYP2C9 (unknown origin); type: ADME
Chain of Cytochrome P450 2C9 (P11712 whole entry): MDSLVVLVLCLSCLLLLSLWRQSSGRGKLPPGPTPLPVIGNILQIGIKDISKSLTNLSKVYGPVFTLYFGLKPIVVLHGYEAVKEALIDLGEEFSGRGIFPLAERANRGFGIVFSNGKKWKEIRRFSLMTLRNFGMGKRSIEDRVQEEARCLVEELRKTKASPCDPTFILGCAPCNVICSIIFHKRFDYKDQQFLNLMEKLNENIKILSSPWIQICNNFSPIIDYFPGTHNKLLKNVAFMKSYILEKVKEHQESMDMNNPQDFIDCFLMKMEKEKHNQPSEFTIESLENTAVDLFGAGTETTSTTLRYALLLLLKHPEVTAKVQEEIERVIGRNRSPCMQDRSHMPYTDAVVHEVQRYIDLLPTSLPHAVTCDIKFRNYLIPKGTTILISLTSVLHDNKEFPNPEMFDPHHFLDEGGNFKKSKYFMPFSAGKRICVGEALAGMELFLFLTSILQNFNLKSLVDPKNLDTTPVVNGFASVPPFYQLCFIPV

[8] = Protein binding in human plasma assessed as bound fraction; type: ADME, cell-free
Mus musculus [9] = assay: Anti-asthmatic activity against OVA/Aspergillus-sensitized protease-mediated C57BL/6J mouse model allergic asthma assessed as reduction in neutrophils in BAL fluid at 10 mg/kg,ip followed by 0.5 hrs OVA challenge and measured after 48 hrs; type: functional, organism-based; conditions: time 48.5 hrs
[10] = Acute toxicity in Wistar rat assessed as mortality at 1 to 10 mg/kg, ip and measured upto 24 hrs; type: organism-based; conditions: in vivo, dose 1-10 mg/kg; outline: as §3
[11] = Solubility of compound in pH 7.4 incubated for 20 hrs by pION method; type: physicochemical; conditions: buffer, pH 7.4, 20 h; outline: as §1
P2Y purinoceptor 14 = target: T2, P2Y purinoceptor 14 (Homo sapiens, UniProt Q15391); assay: Displacement of fluorescent tracer 4-(4-(1-(4-(1-(6-(3-carboxylato-4-(3-iminio-3H-xanthen-9-yl)benzamido)hexyl)-4,5-dihydro-1H-pyrrol-3-yl)butyl)piperidin-1-ium-4-yl)phenyl)-7-(4-(trifluoromethyl)phenyl)-2-naphthoate from human P2Y14R stably expressed in CHO cells assessed as inhibition constant by flow cytometry; type: cell-based
T2 sequence (Q15391 whole entry): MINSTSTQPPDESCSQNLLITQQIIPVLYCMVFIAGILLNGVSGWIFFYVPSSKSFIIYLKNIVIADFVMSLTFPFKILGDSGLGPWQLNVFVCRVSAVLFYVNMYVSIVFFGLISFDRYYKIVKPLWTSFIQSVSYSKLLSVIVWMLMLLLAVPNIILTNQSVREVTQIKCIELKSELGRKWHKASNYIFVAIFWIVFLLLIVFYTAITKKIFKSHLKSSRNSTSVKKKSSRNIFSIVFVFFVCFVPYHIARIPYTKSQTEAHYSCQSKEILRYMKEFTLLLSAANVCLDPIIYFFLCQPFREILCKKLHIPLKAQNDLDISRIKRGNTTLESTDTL
Outline: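 Whole-cell competitive binding: CHO cells expressing hP2Y14R (or HEK-293 cells expressing mP2Y14R) incubated with AlexaFluor488-labelled antagonist tracer at 20 nM.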

[12] = Microsomal stability in human liver microsomes assessed as half life; type: ADME, Microsome
Cytochrome P450 2C19 = Cytochrome P450 2C19 (Homo sapiens, UniProt P33261); assay: Inhibition of CYP2C19 (unknown origin); type: ADME
Chain of Cytochrome P450 2C19 (P33261 whole entry): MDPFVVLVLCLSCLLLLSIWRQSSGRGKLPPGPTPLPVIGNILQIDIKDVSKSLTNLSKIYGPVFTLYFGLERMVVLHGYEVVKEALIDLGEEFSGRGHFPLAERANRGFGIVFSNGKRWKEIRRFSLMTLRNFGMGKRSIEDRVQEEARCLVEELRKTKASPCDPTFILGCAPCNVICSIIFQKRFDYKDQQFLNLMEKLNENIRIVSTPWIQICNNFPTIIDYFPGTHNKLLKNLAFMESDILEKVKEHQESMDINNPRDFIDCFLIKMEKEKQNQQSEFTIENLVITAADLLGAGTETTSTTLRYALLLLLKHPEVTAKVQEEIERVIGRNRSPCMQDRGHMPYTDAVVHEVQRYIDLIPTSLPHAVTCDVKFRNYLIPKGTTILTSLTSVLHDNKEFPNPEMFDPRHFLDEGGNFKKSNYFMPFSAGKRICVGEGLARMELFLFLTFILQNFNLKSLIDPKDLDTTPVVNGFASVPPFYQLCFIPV

HepG2 = assay: Cytotoxicity in human HepG2 cells assessed as reduction in cell viability; type: toxicity, cell-based
[13] = Cmax in Wistar rat plasma at 10 mg/kg, ip and measured upto 24 hrs; type: ADME, organism-based; design: time < 24 hrs, dose 10 mg/kg, route ip
[14] = Half life in Wistar rat at 1 mg/kg, ip and measured upto 24 hrs; type: ADME, organism-based; conditions: in vivo
Mus musculus [15] = assay: Anti-asthmatic activity against OVA/Aspergillus-sensitized protease-mediated C57BL/6J mouse model allergic asthma assessed as reduction in airway eosinophilia in BAL fluid at 10 mg/kg,ip followed by 0.5 hrs OVA challenge and measured after 48 hrs; type: functional, organism-based; conditions: time 48.5 hrs
[16] = Protein binding in rat plasma assessed as bound fraction; type: ADME, cell-free
[17] = Intraperitoneal bioavailability in Wistar rat at 3 mg/kg and measured upto 24 hrs; conditions: in vivo, ip
Mus musculus [18] = assay: Protection against cardiac ischemia/reperfusion induced C57BL/6J mouse injury model assessed as reduction in infarct size at 2 mg/kg, sc prior to 0.5 hrs of myocardial ischemia and 48 h of reperfusion (Rvb= 26.4%); type: functional; design: scale not given: the % may be the effect or the level left; conditions: time 48.5 hrs
[19] = Half life in Wistar rat at 0.5 mg/kg, iv and measured upto 24 hrs; type: ADME, organism-based; conditions: in vivo
[20] = Half life in Wistar rat at 10 mg/kg, ip and measured upto 24 hrs; type: ADME, organism-based; conditions: in vivo

In the case of `O=C(O)c1cc(-c2ccc([C@]3(O)[C@@H]4CNC[C@H]3C4)cc2)c2ccc(-c3ccc(C(F)(F)F)cc3)cc2c1`, the t1/2 [1] is reported as 5.92 h, the IC50 (Cytochrome P450 1A2) is reported as > 30 µM and the Stability [2] is reported as 100%. For the same compound, the solubility [3] was 7.1 µg/mL (≈ 14.1 µM), the Activity (Mus musculus [4]) was “Active” and the Activity [5] was “Non-Toxic”. For the same compound, the Activity (Mus musculus [6]) was “Active”, the Activity (Mus musculus [7]) was “inactive” and the IC50 (Cytochrome P450 2C9) was > 30 µM. For the same compound, the PPB [8] was 99.3%, the Activity (Mus musculus [9]) was “inactive” and the Activity [10] was “Non-Toxic”. The solubility [11] was 1.4 µg/mL (≈ 2.78 µM), the Ki (P2Y purinoceptor 14) was 0.00344 µM and the t1/2 [12] was > 6.67 h. For the same compound, the IC50 (Cytochrome P450 2C19) was > 30 µM, the IC50 (HepG2) was 32.6 µM and the Cmax [13] was 4 µM. The t1/2 [14] was 3.01 h, the Activity (Mus musculus [15]) was “Active” and the PPB [16] was 99.48%. The bioavailability [17] was 114%, the Activity (Mus musculus [18]) was 31.8% and the t1/2 [19] was 2.36 h. The t1/2 [20] was 4.15 h.
